Test system: MS2 coat protein
Assay: apparent Kd, MS2 coat protein; higher = weaker binding; RNA-MaP array; FMN 200 µM where present
Outline: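 Stalled E. coli RNA polymerase transcribed the designs on Illumina sequencing-chip clusters. SNAP-549-labelled MS2 coat protein was titrated from 0.7 or 1.5 nM, doubling to 3 µM, without and then with constant ligand, in 100 mM Tris-HCl pH 7.5, 80 mM KCl, 4 mM MgCl2, BSA, DTT, yeast tRNA and Tween-20. Per-cluster binding curves were fitted to green signal normalised to red-channel RNA signal and control-cluster median Fmax. The apparent Kd is the median of the filtered fits.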

[1] = designed as: OFF switch for flavin mononucleotide, no ligand
[2] = ligand present: flavin mononucleotide, designed as: OFF switch for flavin mononucleotide
[3] = designed as: ON switch for flavin mononucleotide, no ligand
[4] = ligand present: flavin mononucleotide, designed as: ON switch for flavin mononucleotide

Row | Sequence | apparent Kd [1] [nM] | apparent Kd [2] [nM] | apparent Kd [3] [nM] | apparent Kd [4] [nM]
1 | AUUAUGUAAGGAUAUCUUACAUGUGACUUCGGUCACUGUUCAGAGAAGGUACAUGAGGAUCACCCAUGUAGAAC | 17.9 | 18.4 | – | –
2 | UUGGUAUUUGUAGGAUAUCUGUCGCCACCGUGUGGAGAAGGACGAACAUGAGGAUCACCCAUGUAUCAUGGUGUGGGCUUUCCU | 104 | 99.7 | – | –
3 | GCAGUAAAUAAAUGCACAUGAGGAUCACCCAUGUGGGAGGCACAGGAUAUCGCACCAUAGUGGCGCGAGAAGGGUGAUAAUCUC | – | – | 416 | 57.8
4 | CGACAAGUCGUAGGAUAUGGUGAUGUACAUGAGGAUCACCCAUGUCCGUCUUCUCUCACAAGAUGCCAGAAGGGCGACUUCCGG | – | – | 676 | 404
5 | CUUGUGUUAGGAUAUGCGCCCUGCAAAAGCAAGGCCAGAGAGCAGAAGGAACAUGAGGAUCACCCAUGUGUGAC | 55.8 | 57.7 | – | –
6 | CGCACUUAGCGAGGAUAUGUUAAACAUGAGGAUCACCCAUGUGAUUUAGUAUCAAUAUUAGUGAAACAGAAGGCGCUUAGUGCG | 14 | 13.2 | – | –
7 | GCGUCGUCGACUGAUAACAAGCCUAGAAGGCGGACAUGAGGAUCACCCAUGUCUGAUCCUCGGCCCGAGGAUAUAGGUUAAUGG | 28.6 | 13.4 | – | –
8 | AAUUACAUGUAGAAGGUACUAACAUAAGUGUUGUAAGGAUAUACCAAUUUAUUAGUUUUAAAGAUACAUGAGGAUCACCCAUGU | – | – | 12.5 | 8.22
9 | ACUGACAUGAGGAUCACCCAUGUCUUGAAUAGGUCAAAUUCACAGGAUAUGCACGCGGACAGAGUGCAGAAGGGUGAUGCAAUG | – | – | 44 | 11.8
10 | CUACCUUAUGAGAAGGCGGUCAUGAAACAUGAUCGAGGAUAUCAUGUAAACAUGAGGAUCACCCAUGUAUGGGUAUUAUGGUAC | – | – | 170 | 33
11 | GCGGAAGGCACAGGAUAUCGUCCUUAGUUGGUACGAGAAGGGUGGCGCUGCCACAUGAGGAUCACCCAUGUGCCUUGACUAUAG | – | – | 245 | 1180
12 | AUCAGCUCGUCAGGAUAUACGUCACUGCUUCGGCAGUGUAUUAAGAUCACAUGAGGAUCACCCAUGUAGAAGGGACGAGCUGAU | 21.7 | 226 | – | –
13 | CGGUCUUGUAACUAUUUGUUUCACAUGAGGAUCACCCAUGUCAGAAGGAGGUACAUCUAUUAGACCUAGGAUAUGACGUGUAAG | 27.5 | 100 | – | –
14 | ACAUGAGGAUCACCCAUGUUGAAUUAGGAUAUUUGACUGCACAUGAGGUUCACCCAUGUUCUACCGAAGAAGGGAUUAAUAAUU | – | – | 120 | 118
15 | AAAUUUUGUCAAGGAUAUGUAUAAAAGAGUUGAAAACAUGAGGAUCACCCAUGUAUAUGGUGGGAACAGAAGGUGAAUAAGUAA | 190 | 182 | – | –
16 | UGUGUAGAGGUGAAGCGAAUUACUGAGGAUAUGACAUGAGGAUCACCCAUGUACACAUCGUCAGGUCAGAAGGCAGUGGUUCUU | 7.2 | 21.1 | – | –
17 | AAGUUUGUACGAGGAUAUCAGUUGUUUCUAAAUUCAACAUGAGGAUCACCCAUGUAGCAAUGGAGUGAGAAGGCGUGUGGGCAA | – | – | 457 | 240
18 | UUUACAUGAGGAUCACCCAUGUCUUGCAAGAUGAGUUCUGGUGAGGAUAUACAUGGUAAAGAACUGUAGAAGGCACUGGGUACA | – | – | 432 | 430
19 | GCAUGCGUUCGAGGAUAUCGGUGAGAAACGGAACGAGAAGGCGAUCGAAUGUCUCAUCUUAUGAACAUGAGGAUCACCCAUGUA | – | – | 299 | 83.2
20 | GUGGUACAUGAGGAUCACCCAUGUUAGGAUAUCGCGUGAGGUUUUACUUCCGCACACACGAGAAGGGACGUCUU | 32.9 | 28 | – | –
21 | CUAGAGGAUUAAGGAUAUGCAGAGAGAUCAUGCGCGUCGCGCACAUGAGGAUCACCCAUGUAAGAGCAGAAGGUAACUAUGAUC | 18.3 | 16.6 | – | –
22 | CAAUUGGCACAGAAGGGUGACAUGAGGAUCACCCAUGUAGCGUGGCACUCAGGAGAAGCCACGCCACAGGAUAUGUGCCGGCAC | – | – | 73.6 | 37.1
23 | GUGAAGUAAGGAUAUAGUGGAAAAGAUAAGGUAUGAGAGUUCUAGAAGGUACAUGAGGAUCACCCAUGUUAGGG | 301 | 186 | – | –
24 | GCCAUCGUAUGAGGAUAUGGCACCGAAACGGUGCCAGAAGGCAUGUCAAUAGACAUGAGGAUCACCCAUGUUUUAUCGAUGGCA | – | – | 89.7 | 23.5

Row | Sequence | apparent Kd [1] [nM] | apparent Kd [2] [nM] | apparent Kd [3] [nM] | apparent Kd [4] [nM]
25 | CUUAUUAAACAAGGAUAUCAUUUGUGUACAAGUUUUACAUGAGGAUCACCCAUGUUAAAUGGUUUUGAGAAGGUGUUUAGAACU | – | – | 58.4 | 31.5
26 | AUUUUAAAGGGAGGAUAUACAUGAGGAUCACCCAUGUAAACGUGAGGAUCACCCAUGUAAACAAUGUAGAAGGCCUAAAUCUAU | 86.1 | 73.6 | – | –
27 | AUAAUUAUAUAUUUGGCAAGAAUCAGAAGGCGUUACAUGAGGAUCACCCAUGUUUUGUAUAGUAACGAGGAUAUGAUAUGGAAA | 16.3 | 12.7 | – | –
28 | GCACAUUUGUAAGGAUAUACAACAUGAGGAUCACCCAUGUGAUUGAAUUUAGUAGAAGGUACAGAAAUGAGUAUCACUUUUGUA | – | – | 16.8 | 10.9
29 | CGGGAGUCAGGAUAUACGAACAUGUCGCCAGAUGUCAUGGUACAUGAGGAUCACCCAUGUAGAAGGGAGGCGGU | 50.6 | 30.5 | – | –
30 | AGUAAGAUGCAGAAGGUGUCAGCUAGUGCUACGACAUGAGGAUCACCCAUGUACUAGAAACAGUACAAGGAUAUGCAUCUUACA | – | – | 56.8 | 8.32
31 | AACAAUCUAUCUGAGGAUAUUAUGAAAUAAACAUGAGGAUCACCCAUGUGCAGGAAAACUGCAUAUGAGAAGGCAGAUAGAUUGA | – | – | 428 | 18.5
32 | UUCCGACAUGAGGAUCACCCAUGUAAGGAUAUGUAUCCUUCGGCCCGAACCAGAGGAAGCAGAAGGUACAGGGA | 31.3 | 20 | – | –
33 | AGAACUGAUAGAGGAUAUGUUUUACAUGAGGAUCACCCAUGUGUACAAGGAUCAAUAUAUUAGUAACAGAAGGCUAUUAGUGAG | 13.2 | 19.5 | – | –
34 | GGAUAGGACAGAGGAUAUUCGUGCUAGAGAUACUAGCAAAAUUUCCUCACAUGAGGAUCACCCAUGUAGAAGGCUGUCCUAUCG | 5.37 | 10.3 | – | –
35 | UUUAUGAAGAUUCGUCAAUACAGUUAGGAUAUGAGAGACAUGAGGAUCACCCAUGUGCAUGUUGAUUAGAAGGAACAAUUAUCU | 19.1 | 16.9 | – | –
36 | UUAUAUAGAGUGAGGAUAUGCUGGUCCUUGGAUCAGCAGAAGGCACAUGAGGAUCACCCAUGUAAUAUAUUAUU | 22 | 38.2 | – | –
37 | AAACACAAACAUGAGGAUCACCCAUGUUAUGAAAAUAUUGGGAGAAGGGCGAUUGCAAAGCAAUCGCAGGAUAUUCGUAUUGUG | – | – | 34.4 | 12.2
38 | AAUUUUGCAGGAUAUGCGCAGCGUUUAGCCACACUAUGGAAACAUGAGGAUCACCCAUGUAGAAGGGCAGAGAU | 26.4 | 20.8 | – | –
39 | UCCUUUAAUACAGGAUAUGUUAUUAUACAGUUGUUUGCUUAUUACUUUAUAACAGAAGGGUAGAACAUGAGGAUCACCCAUGUA | – | – | 76 | 50
40 | AAUAUAAAGAGCUGGUAAAACUCGACAUGAGGAUCACCCAUGUAGGAUAUCAGCACGAUAAGUGCUGAGAAGGACAUCCAGCUC | 15.4 | 17.6 | – | –
41 | AUUCCUUGUGUUAGGAUAUGUCACUACCGUAUGCGACAGAAGGAACAUGAGGAUCACCCAUGUGAGUUAGCCGA | 87.5 | 24.1 | – | –
42 | GAGGAGCAAGGAUAUACGAGGAUAUGGUAGGUUGGAGAGUGACAUGAGGAUCACCCAUGUAGAAGGUGCGAGGG | 66.7 | 55.9 | – | –
43 | CACGGUGAUGUAGGAUAUAUGCUGGAAUACAGCAUAGAAGGACAUGAGGAUCACCCAUGUAAAGUGUCUCCAAAUAACACCGUG | 31.1 | 77 | – | –
44 | ACGAAAACACAAAUGUUCCACGGUGCAGAAGGGUCCCUCACAUGAGGAUCACCCAUGUAACUCGGACAGGAUAUGCUUUUGGGA | – | – | 380 | 11.4
45 | GGUACCAUCACAGGAUAUGCUAUCCUUUGGGUAGCAGAAGGGUGAUAACAUGAGGAUCACCCAUGUGGUACCGGGCGUGAGCCC | – | – | 1030 | 197
46 | GUCAGCUCGUGAGGAUAUACAACACUGCUUCGGCAGUGUAUUAAGAUCACAUGAGGAUCACCCAUGUAGAAGGGACGAGCUGAU | 11.8 | 20.7 | – | –
47 | AGUCUGCUAGGAUAUACAUGAGGAUCACCCAUGUCUAUCAAUAGACUAUUAACCUGGUGUAGAAGGAGCUUGUA | 11.2 | 14.4 | – | –
